According to ChEMBL document CHEMBL1142741, “Norpiperidine imidazoazepines as a new class of potent, selective, and nonsedative H1 antihistamines” (J Med Chem, 2005):

What was measured:
Histamine H1 receptor = Histamine H1 receptor (Homo sapiens, UniProt P35367); assay: Binding affinity for H1 histamine receptor expressed in CHO cells; format: cell-based
Canis familiaris [1] = assay: Onset action against Ascaris allergens induced cutaneous reactions was determined by oral administration at four times the peak effect dose in dog; format: functional, Canis lupus familiaris
How it was run: (§1)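 Beagle dogs of both sexes, selected for sensitivity to Ascaris allergens (ACF, 1/100 in saline), injected intradermally at three chest sites. Wheal diameter and skin thickness increase were read 15 min after injection, before and 1, 4, 20 and 72 h after oral dosing. Onset and duration were estimated graphically at four times the peak-effect dose.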

Rattus norvegicus [2] = assay: Effective dose for inhibition of skin reactions induced by histamine in rat by 2 hr after the subcutaneous administration; format: functional; settings: sc
How it was run: (§2)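 Male Wistar rats (200-240 g) were passively sensitized with intradermal ovalbumin-specific IgE serum; 50 h later histamine (50 µg), serotonin (0.1 µg) and Ascaris allergens (1/2 in saline) were injected intradermally at dorsal sites. Compound was given sc 2 h before challenge, with two observers' scores summed. Histamine and serotonin: inhibition score <4, blockade <3. PCA and Ascaris: score <3. ED50 by Finney's method, five animals per dose.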

Cavia porcellus [3] = assay: Effective dose for inhibition of skin reactions induced by Ascaris allergens in guinea pig by 2 hr after the oral administration
Rattus norvegicus [4] = assay: Effective dose for the inhibition of 48/80-induced lethal anaphylactic reaction was determined in rat by 2 hours after oral administration; format: functional
How it was run: (§3)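 Compound or solvent was given sc 1 h or po 2 h beforehand at 10 mL/kg, dosed as base equivalents from a 0.04-10 mg/kg geometric series, five rats per dose.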

Rattus norvegicus [5] = assay: Effective dose for blockade of skin reactions induced by passive cutaneous anaphylaxis in rat by 2 hr after the subcutaneous administration; format: functional; settings: sc; how it was run: as §2
[6] = pKa1 value was determined; format: physicochemical; settings: read-out: pKa1
[7] = pKa2 value was determined; format: physicochemical
How it was run: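 logP was measured in octanol/pH 12 buffer; pKa was measured by the Sirius PCA 101 method.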

Cavia porcellus [8] = assay: Effective dose for blockade of skin reactions induced by histamine in guinea pig by 2 hr after the oral administration
Cavia porcellus [9] = assay: Effective dose for inhibition of skin reactions induced by substance P in guinea pig by 2 hr after the oral administration
Rattus norvegicus [10] = assay: Effective dose for blockade of skin reactions induced by Ascaris allergens in rat by 2 hr after the subcutaneous administration; format: functional; settings: sc; how it was run: as §2
Rattus norvegicus [11] = assay: Effective dose for blockade of skin reactions induced by histamine in rat by 2 hr after the subcutaneous administration; format: functional; settings: sc; how it was run: as §2
Rattus norvegicus [12] = assay: Effective dose for the inhibition of 48/80-induced lethal anaphylactic reaction was determined in rat by 1 hour after subcutaneous administration; format: functional; settings: sc; how it was run: as §3
[13] = Partition coefficient (logP); format: physicochemical; settings: octanol/water
Rattus norvegicus [14] = assay: Effective dose for inhibition of skin reactions induced by serotonin in rat by 2 hr after the subcutaneous administration; format: functional; settings: sc; how it was run: as §2
Canis familiaris [15] = assay: Duration of action against Ascaris allergens induced cutaneous reactions was determined by oral administration at four times the peak effect dose in dog; format: functional, Canis lupus familiaris; how it was run: as §1
Canis familiaris [16] = assay: Peak effective dose for inhibition of skin reactions induced by Ascaris allergens in dog by 4 hr after the oral administration; settings: Canis lupus familiaris
Cavia porcellus [17] = assay: Effective dose for inhibition of skin reactions induced by histamine in guinea pig by 2 hr after the oral administration
[18] = Solubility in buffer (pH 4) at pH 5.4; format: physicochemical
How it was run: (§4)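 Excess or stated amounts of solute were shaken in closed vials of solvent for 24 h at 20 °C, following Higuchi and Connors. For clear solutions, only pH was recorded and solubility was taken as solute added per solvent volume. Turbid samples were filtered through 0.45 µm, the filtrate pH was recorded, and concentration was measured by UV absorption.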

[19] = Solubility in buffer of (pH 8) at pH 9.0; format: physicochemical; settings: buffer (pH 8); how it was run: as §4
[20] = Solubility in simulated gastric fluid at pH 3.1; format: physicochemical; how it was run: as §4
[21] = Solubility in simulated intestinal fluid at pH 10.1; format: physicochemical; how it was run: as §4
[22] = Solubility in 0.1 M HCl at pH 2.7; format: physicochemical; how it was run: as §4
[23] = Solubility in 0.1 M NaOH at pH 13.0; format: physicochemical; how it was run: as §4
[24] = Solubility in buffer (pH 10) at pH 10.2; format: physicochemical; how it was run: as §4
[25] = Solubility in buffer (pH 6) at pH 9.2; format: physicochemical; how it was run: as §4
[26] = Solubility in buffer (pH 2) at pH 4.8; format: physicochemical; how it was run: as §4
Rattus norvegicus [27] = assay: Effective dose for the inhibition of 48/80-induced lethal anaphylactic reaction was determined in rat by 2 hour after oral administration; format: functional; how it was run: as §3
[28] = Solubility in water mg/mL; format: physicochemical; how it was run: as §4
[29] = Solubility in simulated intestinal fluid at pH 2.3; format: physicochemical; how it was run: as §4
[30] = Solubility in buffer (pH 2) at pH 1.1; format: physicochemical; settings: in the assay text read “pH 1.8” for “pH 1.1”; how it was run: as §4
[31] = Solubility in 0.1 M HCl at pH 1.0; format: physicochemical; how it was run: as §4
[32] = Solubility in simulated gastric fluid at pH 1.1; format: physicochemical; how it was run: as §4
[33] = Solubility in buffer (pH 4) at pH 2.9; format: physicochemical; how it was run: as §4
[34] = Solubility in buffer (pH 6) at pH 4.2; format: physicochemical; how it was run: as §4
[35] = Solubility in buffer (pH 8) at pH 3.8; format: physicochemical; how it was run: as §4
[36] = Solubility in buffer (pH 10) at pH 4.3; format: physicochemical; how it was run: as §4
[37] = Solubility in 0.1 M NaOH at pH 12.6; format: physicochemical; how it was run: as §4
[38] = Solubility in water at pH 2.0; format: physicochemical; how it was run: as §4

Chain of Histamine H1 receptor (P35367 whole entry): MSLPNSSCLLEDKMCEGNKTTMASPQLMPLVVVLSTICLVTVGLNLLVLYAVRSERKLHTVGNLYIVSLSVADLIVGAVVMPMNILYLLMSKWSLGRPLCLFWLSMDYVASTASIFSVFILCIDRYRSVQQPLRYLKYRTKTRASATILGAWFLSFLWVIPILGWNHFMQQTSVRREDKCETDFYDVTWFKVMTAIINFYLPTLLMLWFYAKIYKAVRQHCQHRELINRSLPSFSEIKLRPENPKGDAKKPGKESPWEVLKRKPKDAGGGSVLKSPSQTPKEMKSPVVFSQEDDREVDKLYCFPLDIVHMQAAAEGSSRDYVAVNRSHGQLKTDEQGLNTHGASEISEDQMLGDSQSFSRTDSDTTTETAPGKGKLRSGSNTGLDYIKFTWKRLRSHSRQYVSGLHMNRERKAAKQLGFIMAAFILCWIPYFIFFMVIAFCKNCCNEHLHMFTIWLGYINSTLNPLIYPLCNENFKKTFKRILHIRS

Compound	Ki (Histamine H1 receptor)	Time (Canis familiaris [1])	ED50 (Rattus norvegicus [2])	ED50 (Cavia porcellus [3])	ED50 (Rattus norvegicus [5])	pKa [6]	ED50 (Cavia porcellus [8])	ED50 (Cavia porcellus [9])	ED50 (Rattus norvegicus [10])	ED50 (Rattus norvegicus [11])	ED50 (Rattus norvegicus [12])	logP [13]	ED50 (Rattus norvegicus [14])	Time (Canis familiaris [15])	ED50 (Canis familiaris [16])	ED50 (Cavia porcellus [17])	ED50 (Rattus norvegicus [27])	further results
Cn1ccc2c1CCn1ccnc1C2=C1CCNCC1	22 nM	<1 h	0.08 mg/kg	8.7 mg/kg	0.08 mg/kg	9.85	0.96 mg/kg	1.7 mg/kg	0.13 mg/kg	0.13 mg/kg	0.028 mg/kg	1.25	> 0.16 mg/kg	35 h	0.038 mg/kg	0.24 mg/kg		ED50 (Rattus norvegicus [4]): 0.76 mg/kg; Pka2 [7]: 6.52
Cl.NC(=O)c1cnc2n1CCc1ccccc1C21CCNCC1																		solubility [18]: > 20 mg/mL; solubility [19]: 12.2 mg/mL; solubility [20]: > 20 mg/mL; solubility [21]: 1.69 mg/mL; solubility [22]: > 20 mg/mL; solubility [23]: 0.93 mg/mL; solubility [24]: 1.65 mg/mL; solubility [25]: 8.04 mg/mL; solubility [26]: > 20 mg/mL
Cn1ccc2c1C(=O)Cn1ccnc1C2=C1CCNCC1	12 nM	<1 h	0.55 mg/kg	0.42 mg/kg	0.42 mg/kg		0.08 mg/kg	> 2.5 mg/kg	2.9 mg/kg	0.95 mg/kg	0.037 mg/kg		> 10 mg/kg	13 h	0.018 mg/kg	0.02 mg/kg	0.34 mg/kg	
Cl.Cl.O=C(O)COCCN1CCN([C@H](c2ccccc2)c2ccc(Cl)cc2)CC1 [LEVOCETIRIZINE DIHYDROCHLORIDE]		<1 h	0.68 mg/kg	> 2.5 mg/kg	2.7 mg/kg		0.14 mg/kg	> 2.5 mg/kg	3.6 mg/kg	0.68 mg/kg			> 10 mg/kg	30 h	0.14 mg/kg	0.046 mg/kg	1.2 mg/kg	
CCOC(=O)N1CCC(=C2c3ccc(Cl)cc3CCc3cccnc32)CC1 [LORATADINE]		<1 h	0.89 mg/kg	0.42 mg/kg	1.6 mg/kg		0.32 mg/kg	2.2 mg/kg	2.7 mg/kg	1.8 mg/kg	0.29 mg/kg		6.2 mg/kg	33 h	0.2 mg/kg	0.08 mg/kg	0.22 mg/kg	
Cl.Cl.NC(=O)c1cnc2n1CCc1ccccc1C21CCNCC1 [VAPITADINE DIHYDROCHLORIDE]	19 nM	<1 h	0.51 mg/kg	1.2 mg/kg	2.3 mg/kg	9.88	0.14 mg/kg	1.6 mg/kg	2.7 mg/kg	1.4 mg/kg	0.056 mg/kg	1.18	> 10 mg/kg	21 h	0.024 mg/kg	0.1 mg/kg	1.2 mg/kg	solubility [28]: > 20 mg/mL; solubility [29]: > 20 mg/mL; pKa ([7]; read-out: pKa2): 3; solubility [30]: > 20 mg/mL; solubility [31]: > 20 mg/mL; solubility [32]: > 20 mg/mL; solubility [33]: > 20 mg/mL; solubility [34]: > 20 mg/mL; solubility [35]: > 20 mg/mL; solubility [36]: > 20 mg/mL; solubility [37]: 3.09 mg/mL; solubility [38]: > 20 mg/mL
